Laboratory results taken from ChEMBL document CHEMBL4316597, “Design, Synthesis, and Biological Evaluation of Itaconic Acid Derivatives as Potential Anti-Influenza Agents” (J Med Chem, 2019).
Activity calls are given as the source filed them. The rule behind the calls is not given here.

Experiments:
[1] = Cytotoxicity against MDCK cells assessed as cell death after 72 hrs by MTT assay; format: cell-based, Canis lupus familiaris; conditions: dog
Method in brief: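 MDCK or RD cells at 2 × 10^4/well in E10, overnight at 37 °C/5% CO2, DPBS wash, then exposed to graded compound concentrations for 72 h. MTT added for 3 h, formazan dissolved in DMSO, absorbance read at 570 nm. CC50 (50% cell death) by Reed–Muench.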

[2] = Selectivity ratio of CC50 for MDCK cells to EC50 for Influenza A virus (A/WSN/33); format: toxicity; conditions: dog, read-out: Ratio CC50/EC50
Method in brief: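 SI is calculated as CC50 (MDCK, 72 h MTT) divided by EC50 (72 h crystal-violet CPE assay in MDCK).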

[3] = test system: Influenza A virus; assay: Antiviral activity against Influenza A virus (A/WSN/33) infected in MDCK cells assessed as reduction in virus-induced cytopathic effect after 72 hrs by crystal violet-staining based assay; format: functional, organism-based; conditions: A/WSN/1933(H1N1)
Method in brief: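 Cells seeded at 2 × 10^4/well in E10 (DMEM, 10% FBS), 16–24 h at 37 °C/5% CO2, washed with DPBS, then infected at nine-fold TCID50 with or without serial compound concentrations. Influenza is run in MDCK and enterovirus/rhinovirus in RD. Incubated 72 h, fixed in 4% paraformaldehyde, stained with 0.1% crystal violet, and read for cell density. EC50 = 50% CPE inhibition by Reed–Muench; mean ± S.D. of at least three runs.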

[4] = test system: Influenza A virus; assay: Inhibition of viral protein sub-cellular distribution in Influenza A virus (A/WSN/33) infected in MDCK cells assessed as reduction in NS2 protein distribution to cytoplasm at 10 nM measured after 9 hrs post infection by IF-staining based microscopy; format: functional, organism-based; conditions: A/WSN/1933(H1N1)
Method in brief: (§1)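 MDCK cells grown on coverslips (2 × 10^5/well, 16 h), infected at MOI 0.1 for 1 h, washed, then kept in E0 with test compound (1 or 10 μM) or LMB 10 nM; DMSO 0.05% as mock. Fixed at 9 h pi in 4% paraformaldehyde and immunostained for M1, NP, NS2 or PA (1:50), with Hoechst nuclear stain. Viewed by confocal microscopy at 63×. NP nuclear/cytoplasmic intensity ratio quantified; three independent experiments.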

[5] = test system: Influenza A virus; assay: Antiviral activity against Influenza A virus (A/WSN/33) infected in MDCK cells assessed as reduction in NS2 protein distribution to cytoplasm at 10 nM measured after 9 hrs post infection by IF-staining based microscopy; format: functional, organism-based; conditions: A/WSN/1933(H1N1); method in brief: as §1
[6] = test system: Influenza A virus; assay: Antiviral activity against Influenza A virus (A/WSN/33) infected in MDCK cells assessed as reduction in PA protein distribution to cytoplasm at 10 nM measured after 9 hrs post infection by IF-staining based microscopy; format: functional, organism-based; conditions: A/WSN/1933(H1N1); method in brief: as §1
[7] = test system: MDCK; assay: Inhibition of CRM1 in MDCK cells infected with Influenza A virus (A/WSN/33) assessed as reduction in CRM1-mediated viral protein nuclear export by measuring reduction in NP protein distribution to cytoplasm at 10 nM measured after 9 hrs post infection by IF-staining based microscopy; format: cell-based; conditions: Canis lupus familiaris; method in brief: as §1
[8] = test system: Influenza A virus; assay: Inhibition of viral protein sub-cellular distribution in Influenza A virus (A/WSN/33) infected in MDCK cells assessed as reduction in PA protein distribution to cytoplasm at 10 nM measured after 9 hrs post infection by IF-staining based microscopy; format: functional, organism-based; conditions: A/WSN/1933(H1N1); method in brief: as §1
[9] = test system: Influenza A virus; assay: Inhibition of viral protein sub-cellular distribution in Influenza A virus (A/WSN/33) infected in MDCK cells assessed as reduction in M1 protein distribution to cytoplasm at 10 nM measured after 9 hrs post infection by IF-staining based microscopy; format: functional, organism-based; conditions: A/WSN/1933(H1N1); method in brief: as §1
[10] = test system: Influenza A virus; assay: Antiviral activity against Influenza A virus (A/WSN/33) infected in MDCK cells assessed as reduction in NP protein distribution to cytoplasm at 10 nM measured after 9 hrs post infection by IF-staining based microscopy; format: functional, organism-based; conditions: A/WSN/1933(H1N1); method in brief: as §1
[11] = test system: Influenza A virus; assay: Antiviral activity against Influenza A virus (A/WSN/33) infected in MDCK cells assessed as reduction in M1 protein distribution to cytoplasm at 10 nM measured after 9 hrs post infection by IF-staining based microscopy; format: functional, organism-based; conditions: A/WSN/1933(H1N1); method in brief: as §1

Compound `C=C(CC(=O)Nc1ccc(OC)cc1F)C(=O)Nc1ccc(OC)cc1F` has a CC50 at 72 h [1] of over 110 µM, a selectivity ratio [2] of over 3 and an EC50 [3] of 31 µM.
`C=C(CC(=O)Nc1cccc(C(F)(F)F)c1)C(=O)O` showed a CC50 at 72 h [1] of over 110 µM and an EC50 [3] of over 50 µM.
Compound `C=C(CC(=O)Nc1cc(C(F)(F)F)ccc1F)C(=O)O` has a CC50 at 72 h [1] of over 110 µM and an EC50 [3] of over 50 µM.
In the case of `CCC(=C/[C@H](C)C/C=C/C(C)=C/[C@@H](C)C(=O)[C@@H](C)[C@H](O)[C@@H](C)C/C(C)=C/C(=O)O)/C=C/[C@@H]1OC(=O)C=C[C@@H]1C` [LEPTOMYCIN B], the inhibition [4] is reported as “inactive”, the Activity [5] is reported as “inactive” and the Activity [6] is reported as “inactive”. For the same compound, the inhibition [7] was “Active”, the inhibition [8] was “inactive” and the inhibition [9] was “inactive”. For the same compound, the CC50 at 72 h [1] was over 0.88 µM, the Activity [10] was “Active” and the Activity [11] was “inactive”. It also gave a selectivity ratio [2] of over 4 and an EC50 [3] of 0.18 µM.
In the case of `C=C(CC(=O)NCc1ccc(F)cc1F)C(=O)NCc1ccc(F)cc1F`, the CC50 at 72 h [1] is reported as over 110 µM and the EC50 [3] is reported as over 50 µM.
In the case of `C=C(CC(=O)Nc1ccc(F)cc1C(F)(F)F)C(=O)Nc1ccc(F)cc1C(F)(F)F`, the CC50 at 72 h [1] is reported as over 110 µM and the EC50 [3] is reported as over 50 µM.
In the case of `C=C(CC(=O)Nc1cc(C(F)(F)F)ccc1F)C(=O)Nc1cc(C(F)(F)F)ccc1F`, the CC50 at 72 h [1] is reported as 15 µM, the selectivity ratio [2] is reported as 136 and the EC50 [3] is reported as 0.11 µM.
Work on `C=C(CC(=O)Nc1ccc(Br)cc1F)C(=O)Nc1ccc(Br)cc1F` yielded a CC50 at 72 h [1] of over 110 µM, a selectivity ratio [2] of over 111 and an EC50 [3] of 0.99 µM.
With `C=C(CC(=O)Nc1cc(F)ccc1C(F)(F)F)C(=O)O` the CC50 at 72 h [1] was over 110 µM and the EC50 [3] was over 50 µM.
In the case of `O=C(/C=C\n1cnc(-c2cc(C(F)(F)F)cc(C(F)(F)F)c2)n1)NNc1ccccn1` [VERDINEXOR], the CC50 at 72 h [1] is reported as 31.8 µM, the selectivity ratio [2] is reported as 9.69 and the EC50 [3] is reported as 3.28 µM.
With `C=C(CC(=O)Nc1cc(F)ccc1F)C(=O)Nc1cc(F)ccc1F` the CC50 at 72 h [1] was 32.8 µM, the selectivity ratio [2] was 26 and the EC50 [3] was 1.26 µM.
Work on `C=C(CC(=O)Nc1ccc(Br)cc1Br)C(=O)Nc1ccc(Br)cc1Br` yielded a CC50 at 72 h [1] of over 110 µM, a selectivity ratio [2] of over 2 and an EC50 [3] of 41.6 µM.
For `C=C(CC(=O)Nc1ccccc1C(F)(F)F)C(=O)O`, the CC50 at 72 h [1] was over 110 µM and the EC50 [3] was over 50 µM.
